Data reported in paper PMC9078890 (RSC Advances, 2018).
Like-named read-outs stand apart in the source and are kept apart here.

Assays:
PYK2 [1] = biological target: T1, PYK2 (Homo sapiens, UniProt Q14289); experiment: Kinase selectivity profiling, HTRF kinEASE-TK; format: biochemical
Outline: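 HTRF KinEASE-TK format; enzyme level, reaction time and ATP level were optimised beforehand. Test compound in kinase buffer, at half-log serial dilutions from 100 µM top (final), was mixed with TK substrate-biotin and kinase. ATP was added to start the reaction, which ran at room temperature. Eu3+-cryptate TK antibody and streptavidin-XL665 (0.125 μM final) were added; TR-FRET was read after 1 h. Triplicates; IC50 from sigmoid dose-response fit.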

PYK2 [2] = biological target: T1, PYK2; conditions: read-out: Reported IC50 PYK2; cited from earlier work
[3] = biological target: Truncated human FAK(PTK2) (Homo sapiens, UniProt Q05397); experiment: In vitro FAK inhibition, HTRF kinEASE-TK kinase assay; format: biochemical
Truncated human FAK(PTK2), sequence (Q05397 376-1052): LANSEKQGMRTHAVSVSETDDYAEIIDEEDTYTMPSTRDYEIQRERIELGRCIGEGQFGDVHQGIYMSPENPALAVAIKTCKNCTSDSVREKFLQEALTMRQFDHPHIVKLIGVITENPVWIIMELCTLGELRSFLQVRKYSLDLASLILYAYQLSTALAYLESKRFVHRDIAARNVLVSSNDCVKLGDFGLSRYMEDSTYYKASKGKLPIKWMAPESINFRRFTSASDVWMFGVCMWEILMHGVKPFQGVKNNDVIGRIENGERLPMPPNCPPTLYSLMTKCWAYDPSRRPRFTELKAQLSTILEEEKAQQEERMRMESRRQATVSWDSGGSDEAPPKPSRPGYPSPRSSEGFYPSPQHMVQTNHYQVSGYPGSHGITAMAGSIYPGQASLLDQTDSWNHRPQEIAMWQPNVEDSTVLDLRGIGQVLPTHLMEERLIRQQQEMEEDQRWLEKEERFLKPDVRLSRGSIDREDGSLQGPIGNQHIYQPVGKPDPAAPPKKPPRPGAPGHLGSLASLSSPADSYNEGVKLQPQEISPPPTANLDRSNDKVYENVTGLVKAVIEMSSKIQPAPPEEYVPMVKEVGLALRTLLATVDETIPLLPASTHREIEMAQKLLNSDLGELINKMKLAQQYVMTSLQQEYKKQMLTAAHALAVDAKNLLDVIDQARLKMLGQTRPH

IGF-1R = IGF-1R (Homo sapiens, UniProt P08069); experiment: Kinase selectivity profiling, HTRF kinEASE-TK; format: biochemical; conditions: relative to FAK
PDGFRβ = PDGFRβ (Homo sapiens, UniProt P09619); experiment: Kinase selectivity profiling, HTRF kinEASE-TK; format: biochemical; conditions: relative to FAK
PDGFRβ, sequence (P09619 33-1106, species assumed): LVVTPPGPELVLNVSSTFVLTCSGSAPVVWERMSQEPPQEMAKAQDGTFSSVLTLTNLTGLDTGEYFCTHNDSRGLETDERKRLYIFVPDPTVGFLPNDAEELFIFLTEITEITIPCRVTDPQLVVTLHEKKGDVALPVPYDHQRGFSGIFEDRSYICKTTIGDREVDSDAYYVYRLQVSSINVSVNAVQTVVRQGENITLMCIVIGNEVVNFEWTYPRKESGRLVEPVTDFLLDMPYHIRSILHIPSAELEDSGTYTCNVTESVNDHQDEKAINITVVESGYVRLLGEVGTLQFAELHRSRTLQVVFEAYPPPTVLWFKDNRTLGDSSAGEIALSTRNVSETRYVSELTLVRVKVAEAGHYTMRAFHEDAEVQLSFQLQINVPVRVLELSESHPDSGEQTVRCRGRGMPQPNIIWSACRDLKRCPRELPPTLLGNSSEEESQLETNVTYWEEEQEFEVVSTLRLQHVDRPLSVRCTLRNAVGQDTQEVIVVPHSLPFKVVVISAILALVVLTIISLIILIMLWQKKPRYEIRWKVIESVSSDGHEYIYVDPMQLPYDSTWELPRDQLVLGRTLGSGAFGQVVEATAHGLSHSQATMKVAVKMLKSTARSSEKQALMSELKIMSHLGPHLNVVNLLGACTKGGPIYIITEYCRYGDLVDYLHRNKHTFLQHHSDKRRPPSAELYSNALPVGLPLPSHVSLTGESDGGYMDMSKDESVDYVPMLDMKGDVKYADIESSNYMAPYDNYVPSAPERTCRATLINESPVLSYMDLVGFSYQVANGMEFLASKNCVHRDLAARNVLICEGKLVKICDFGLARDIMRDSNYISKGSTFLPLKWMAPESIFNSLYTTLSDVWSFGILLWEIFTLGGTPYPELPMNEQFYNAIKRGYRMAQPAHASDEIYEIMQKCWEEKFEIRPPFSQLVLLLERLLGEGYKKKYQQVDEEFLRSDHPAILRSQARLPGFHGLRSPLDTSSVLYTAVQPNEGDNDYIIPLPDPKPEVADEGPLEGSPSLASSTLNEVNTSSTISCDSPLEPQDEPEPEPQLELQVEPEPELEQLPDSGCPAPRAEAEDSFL

EGFR = EGFR (Homo sapiens, UniProt P00533); experiment: biochemical; format: biochemical
EGFR, sequence (P00533 25-1210, species assumed): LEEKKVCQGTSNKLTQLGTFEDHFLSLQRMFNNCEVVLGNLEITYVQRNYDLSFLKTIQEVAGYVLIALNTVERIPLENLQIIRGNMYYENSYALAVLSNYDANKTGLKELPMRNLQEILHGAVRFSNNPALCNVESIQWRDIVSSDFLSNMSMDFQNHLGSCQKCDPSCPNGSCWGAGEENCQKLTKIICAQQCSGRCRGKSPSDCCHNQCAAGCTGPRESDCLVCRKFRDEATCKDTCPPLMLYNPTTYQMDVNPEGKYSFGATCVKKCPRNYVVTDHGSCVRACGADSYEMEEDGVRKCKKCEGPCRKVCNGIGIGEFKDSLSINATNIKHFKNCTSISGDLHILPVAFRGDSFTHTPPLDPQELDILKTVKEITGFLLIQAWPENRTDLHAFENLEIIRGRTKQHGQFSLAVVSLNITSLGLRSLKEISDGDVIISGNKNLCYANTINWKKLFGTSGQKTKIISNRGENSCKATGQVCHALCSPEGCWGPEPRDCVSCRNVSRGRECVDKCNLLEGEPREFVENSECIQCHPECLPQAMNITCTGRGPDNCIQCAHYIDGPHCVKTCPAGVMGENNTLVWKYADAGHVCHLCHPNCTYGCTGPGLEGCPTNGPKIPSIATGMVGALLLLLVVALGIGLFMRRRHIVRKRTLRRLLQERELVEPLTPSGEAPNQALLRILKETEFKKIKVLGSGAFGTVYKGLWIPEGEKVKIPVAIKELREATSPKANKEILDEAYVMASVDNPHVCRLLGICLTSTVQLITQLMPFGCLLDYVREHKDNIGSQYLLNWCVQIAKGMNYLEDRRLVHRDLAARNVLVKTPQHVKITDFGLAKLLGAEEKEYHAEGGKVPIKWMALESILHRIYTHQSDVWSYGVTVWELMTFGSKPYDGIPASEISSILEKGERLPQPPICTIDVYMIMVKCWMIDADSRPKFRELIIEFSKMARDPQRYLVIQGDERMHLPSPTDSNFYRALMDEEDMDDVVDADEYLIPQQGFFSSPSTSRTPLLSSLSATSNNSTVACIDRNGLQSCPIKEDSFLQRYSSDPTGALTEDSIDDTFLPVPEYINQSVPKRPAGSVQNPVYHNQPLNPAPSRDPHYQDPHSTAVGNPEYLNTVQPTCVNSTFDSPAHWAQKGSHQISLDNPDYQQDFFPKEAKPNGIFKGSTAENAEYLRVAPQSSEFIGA

T1 sequence (Q14289 whole entry, species assumed): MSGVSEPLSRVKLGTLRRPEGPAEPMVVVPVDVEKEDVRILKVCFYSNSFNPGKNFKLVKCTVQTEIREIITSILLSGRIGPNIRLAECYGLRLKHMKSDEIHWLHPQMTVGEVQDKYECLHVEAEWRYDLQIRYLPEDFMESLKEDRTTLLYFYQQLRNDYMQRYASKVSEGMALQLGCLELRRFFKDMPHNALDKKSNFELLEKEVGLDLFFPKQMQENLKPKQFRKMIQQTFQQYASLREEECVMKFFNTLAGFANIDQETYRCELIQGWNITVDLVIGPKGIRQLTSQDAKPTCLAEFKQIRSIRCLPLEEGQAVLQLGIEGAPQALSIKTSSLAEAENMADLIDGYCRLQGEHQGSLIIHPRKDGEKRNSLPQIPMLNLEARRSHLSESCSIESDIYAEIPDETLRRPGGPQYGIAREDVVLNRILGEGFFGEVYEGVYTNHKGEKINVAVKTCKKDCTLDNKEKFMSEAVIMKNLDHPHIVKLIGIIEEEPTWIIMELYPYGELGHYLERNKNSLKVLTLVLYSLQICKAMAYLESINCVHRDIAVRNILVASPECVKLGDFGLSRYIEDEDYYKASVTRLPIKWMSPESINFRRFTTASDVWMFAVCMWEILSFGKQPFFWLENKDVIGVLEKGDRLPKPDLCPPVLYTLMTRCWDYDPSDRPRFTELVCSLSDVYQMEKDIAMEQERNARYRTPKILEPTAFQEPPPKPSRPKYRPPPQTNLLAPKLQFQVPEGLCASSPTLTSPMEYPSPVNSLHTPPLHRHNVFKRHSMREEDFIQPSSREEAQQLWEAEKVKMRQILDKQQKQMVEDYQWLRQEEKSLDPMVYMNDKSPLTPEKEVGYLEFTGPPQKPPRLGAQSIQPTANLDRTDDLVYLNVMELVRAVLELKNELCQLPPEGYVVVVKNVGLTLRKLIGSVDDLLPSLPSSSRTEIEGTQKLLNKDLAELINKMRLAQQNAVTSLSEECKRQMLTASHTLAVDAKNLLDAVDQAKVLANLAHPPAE

IC50 (PYK2 [1]; read-out: IC50 ± SD PYK2, mean of three determinations) [nM]	IC50 [3] [nM]	IC50 (PYK2 [1]) [nM]	selectivity against PYK2 (PYK2 [1]; relative to FAK) [folds]	selectivity against IGF-1R (IGF-1R)	selectivity against PDGFRβ (PDGFRβ)	IC50 (EGFR) [nM]	selectivity against EGFR (EGFR; relative to FAK) [folds]	SMILES	IC50 (PYK2 [2]) [nM]
5.7 ± 1.4								CNC(=O)c1ccccc1Nc1nc(Nc2ccc(N3CCOCC3)cc2OC)ncc1Cl [NVP-TAE226, reference compound]	3.5 ± 2.1
	57.1 ± 8.3	3560 ± 626	62.4	more than 200 folds	more than 200 folds	4310 ± 562	75.5	COc1ccc(Nc2nc(Nc3ccc(OCCOCCF)cc3)ncc2Br)cc1 [[^19F]2, 5-Bromo-N^2-(4-(2-(2-fluoroethoxy)ethoxy)phenyl)-N^4-(4-methoxyphenyl)pyrimidine-2,4-diamine]	
	1110 ± 60.9							COc1ccc(Nc2nc(Nc3ccc(OCCOCCOCCF)cc3)ncc2Br)cc1 [[^19F]3, 5-Bromo-N^2-(4-(2-(2-(2-fluoroethoxy)ethoxy)ethoxy)phenyl)-N^4-(4-methoxyphenyl)pyrimidine-2,4-diamine]	
